Among the data in ChEMBL document CHEMBL4325821, “Novel cell-penetrating-amyloid peptide conjugates preferentially kill cancer cells” (Medchemcomm, 2018) are Activity, Drug uptake and EC50 values, retold here.

The source made the active and inactive calls. No cut-off for these calls is given here. Starred links: 1 amine or outer side, 2 acyl side, 3 side chain; linkers in the order of their positions; H or OH if unused. Residues, ends and D or L forms follow the SMILES beside them. *: point of attachment. Piperazinyl(4-RhodamineB) = CCN(CC)c1ccc2c(-c3ccccc3C(=O)N3CCN(*)CC3)c3ccc(=[N+](CC)CC)cc-3oc2c1; Suc = O=C(CCC(=O)[*:2])[*:1]

Data set [1] deals with HT-22. Description: Induction of endosomal/lysosomal membrane permeabilization in mouse HT22 cells at 15 uM measured after 1 hr by acridine orange dye based fluorescence microscopic analysis. Type of data set: functional.
Data set [2] is described as follows: Drug localization in cytosol of mouse Rh-Dextran-labelled HT22 cells at 7.5 uM after 2.5 hrs using fluorescent-labelled peptide by confocal microscopic analysis. The format is ADME, subcellular, HT-22.
Data set [3] relates to HT-22. Description: Cytotoxicity against mouse HT22 cells after 24 hrs in presence of lysosomal protease inhibitor bafilomycin A1 by MTT assay. Type of data set: functional, cell-based.
Data set [4] relates to HT-22. Description: Aggregation property of the compound in mouse HT22 cells assessed as intracellular amyloid formation at 15 uM after 1 hr by thioflavin S/DAPI staining based fluorescence microscopic analysis. Type of data set: ADME, cell-based. The note with it: ht-22, 1 h. Put shortly: (§1)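 Cells treated with vehicle or 15 μM peptide for 1 h, fixed in 4% PFA for 20 min, stained with 0.005% (w/v) ThS in water for 10 min, washed three times with absolute ethanol, counterstained with DAPI, and imaged by epifluorescence microscopy.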

In a further data set the test system is HEK293. Description: Cytotoxicity against HEK293 cells after 24 hrs by MTT assay. The note with it: human, hek293, 24 h. Type of data set: cell-based. In a few lines:
(§2)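 Cells grown at 37 °C with 5% CO2 and treated at about 50–70% confluence in serum-free medium for 24 h. Viability read by MTT and expressed as a percentage of untreated cells. Run in triplicate in at least three independent trials, reported as mean ± standard deviation.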

The next data set relates to MDA-MB-231. Description: Cytotoxicity against human MDA-MB-231 cells after 24 hrs by MTT assay. The format is functional. The note with it: for EC50: MDA-MB-231, 24 h, read-out: ED50 (the source's name). In a few lines:
(§3)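 Per well of a 48-well plate, 1.5 × 10^4 cells were seeded in medium with 10% FBS and grown for at least 24 h, then treated at about 50–60% confluence for 24 h. MTT was added for the final 3 h at 37 °C in the dark. Formazan was dissolved in DMSO and read at 595 nm, as % of untreated cells. Triplicate wells, at least three independent trials.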

Data set [5] has as its system HT-22. Description: Cytotoxicity against mouse HT22 cells after 24 hrs in presence of lysosomal protease inhibitor leupeptin by MTT assay. Type of data set: functional, cell-based.
Data set [6] relates to HT-22. Description: Cytotoxicity against mouse HT22 cells after 24 hrs in presence of lysosomal protease inhibitor ammonium chloride by MTT assay. The format is functional, cell-based.
For data set [7], the system named is HT-22. Description: Induction of cell death in mouse HT22 cells by thioflavin S/DAPI/propidium iodide staining based fluorescence microscopic analysis. Type of data set: functional. Put shortly: (§4)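 Cells were given vehicle or 7.5 μM peptide for 3 h and stained live with 20 μg mL−1 propidium iodide for 10 min. They were then PBS-washed, fixed in 4% PFA, stained with 0.005% ThS for 10 min, ethanol-washed, counterstained with DAPI and imaged by fluorescence microscopy.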

The subject of the next data set is MCF-10A. Description: Cytotoxicity against human MCF10A cells after 24 hrs by MTT assay. Type of data set: cell-based. In a few lines: as §3
In the next data set the test system is HeLa. Description: Cytotoxicity against human HeLa cells after 24 hrs by MTT assay. Type of data set: functional. In a few lines:
as §2

Data set [8] in a line: Drug localization in nucleus of HEK293 cells assessed as punctate formation after 3 hrs by DAPI staining based fluorescence microscopic analysis. The format is ADME, subcellular. The note with it: human, hek293, 3 h. Put shortly: (§5)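 Rhodamine-labelled peptide (3.5 μM) was given for 3 h at 37 °C. Cells were washed with DMEM and PBS, fixed in 4% PFA for 20 min, nuclei stained with DAPI, and imaged by epifluorescence with 40× air or 60× oil objectives.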

A short description of data set [9]: Drug uptake in mouse HT22 cells at 3.5 uM up to 3 hrs by DAPI staining based fluorescence microscopic analysis. Particulars: ht-22, 3 h. The format is ADME, cell-based. In a few lines: (§6)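 HT-22 cells were incubated with 3.5 μM rhodamine-labelled peptide for 30 min, 3 h, 6 h and 24 h at 37 °C, then fixed in 4% PFA with DAPI nuclear stain. Per-cell fluorescence was taken as integrated density after background correction.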

Data set [10] in a line: Drug localization in late endosomes/lysosomes of mouse Rh-Dextran-labelled HT22 cells at 7.5 uM after 2.5 hrs using fluorescent-labelled peptide by confocal microscopic analysis. Type of data set: ADME, subcellular, Late endosome/lysosome. Particulars: ht-22, 2.5 h.
Data set [11] is described as follows: Drug localization in nucleus of human HeLa cells assessed as punctate formation after 3 hrs by DAPI staining based fluorescence microscopic analysis. The format is ADME, subcellular. In a few lines:
as §5

Data set [12] can be described thus: Drug localization in cytosol of mouse HT22 cells assessed as punctate formation after 3 hrs by DAPI staining based fluorescence microscopic analysis. The format is ADME, subcellular, HT-22. In a few lines:
as §5

The nature of data set [13]: Drug uptake in mouse HT22 cells at 3.5 uM after 6 to 24 hrs by DAPI staining based fluorescence microscopic analysis. Type of data set: ADME, cell-based. The note with it: ht-22, 3.5 µM. In a few lines:
as §6

Data set [14] can be described thus: Drug localization in cytosol of HEK293 cells assessed as punctate formation after 3 hrs by DAPI staining based fluorescence microscopic analysis. The format is ADME, subcellular. The note with it: human. In a few lines: as §5
Data set [15] can be described thus: Drug localization in nucleus of mouse HT22 cells assessed as punctate formation after 3 hrs by DAPI staining based fluorescence microscopic analysis. The format is ADME, subcellular. The note with it: ht-22, 3 h. Put shortly:
as §5

A short description of data set [16]: Drug localization in cytosol of human HeLa cells assessed as punctate formation after 3 hrs by DAPI staining based fluorescence microscopic analysis. Type of data set: ADME, subcellular. In a few lines:
as §5

The test system of data set [17] is HT-22. Description: Induction of cell death in mouse HT22 cells at 7.5 uM after 3 hrs by thioflavin S/DAPI/propidium iodide staining based fluorescence microscopic analysis. The format is functional. In a few lines:
as §4

Data set [18] relates to HT-22. Description: Aggregation property of the compound in mouse HT22 cells assessed as intracellular amyloid formation by thioflavin S/DAPI staining based fluorescence microscopic analysis. Type of data set: ADME, cell-based. In a few lines:
as §1

As to Ac-VQIVYKRRRRRRRRR-NH2, the result in the data set with HT-22 [1], with HT-22 [7] and with HeLa was Active. Moreover, the Drug uptake entry in data set [2] is reported as “Active”. The outcome in the data set on HT-22 [3], with HT-22 [5] and in the data set with HT-22 [6] was inactive. For the same molecule, the Activity entry is “Active” in the data set with HT-22 [4], “Non-Toxic” with HEK293 and “Non-Toxic” with MCF-10A. Further, the EC50 in the data set on MDA-MB-231 came to 5 µM.

On to Ac-VQIVYK-NH2, for which the Activity entry is listed as “Not Active” in the data set with HT-22 [4] and “Non-Toxic” in the data set on MCF-10A. In the data set with MDA-MB-231, the outcome was inactive. Besides, in the data set on HeLa, the result was Active.

For `CC[C@H](C)[C@H](NC(=O)[C@H](CCC(N)=O)NC(=O)[C@@H](NC(=O)CCC(=O)N1CCN(C(=O)c2ccccc2-c2c3ccc(=[N+](CC)CC)cc-3oc3cc(N(CC)CC)ccc23)CC1)C(C)C)C(=O)N[C@H](C(=O)N[C@@H](Cc1ccc(O)cc1)C(=O)N[C@@H](CCCCN)C(=O)N[C@@H](CCCNC(=N)N)C(=O)N[C@@H](CCCNC(=N)N)C(=O)N[C@@H](CCCNC(=N)N)C(=O)N[C@@H](CCCNC(=N)N)C(=O)N[C@@H](CCCNC(=N)N)C(=O)N[C@@H](CCCNC(=N)N)C(=O)N[C@@H](CCCNC(=N)N)C(=O)N[C@@H](CCCNC(=N)N)C(=O)N[C@@H](CCCNC(=N)N)C(N)=O)C(C)C.[Cl-]` ({Piperazinyl(4-RhodamineB)-Suc}-VQIVYKRRRRRRRRR-NH2), the Drug uptake result is reported as “Active” in data set [8]; “Active” in data set [9]; “Active” in [10]; “Active” in data set [11]; “Active” in [12]; “Not Active” in data set [13]. The Drug uptake result in data set [14], in data set [15] and in [16] was “Active” in each case.

With Ac-LAVLFL-NH2, in the data set with HeLa, the result was Active.

Turning to Ac-VQIVKKRRRRRRRRR-NH2, the Activity entry in the data set with HT-22 [4] is “Not Active”. In addition, the outcome in the data set on HeLa was Active.

As to Ac-LAVLFLRRRRRRRRR-NH2, the outcome with HT-22 [3], in the data set on HT-22 [17], with HT-22 [5] and with HT-22 [6] was Active. The EC50 in the data set with MDA-MB-231 was found to be 20 µM; with HeLa (read-out: ED50 (the source's name)), 3 µM. Moreover, the results for the Activity entry in the data set with MCF-10A and in the data set with HT-22 [18] were “Non-Toxic” and “Active”, respectively.
